Most compounds without a hit are left out; they make up all but 2.3% or so of the library.
Pyk2 oligo antag: blocks oligomerization of human Pyk2 in cells; Q14289; z-score (the deposit names both 25 µM and 10 µM); hit rate 0.83% among 99,000; AID 1347419; Q293 cells, Pyk2 FERM NanoBiT luminescence; hits give low values;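 active = Z-score of -3 or lower, scaled per plate to the spread of control and sample wells; inactive = z-score above -3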;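 also: negative z-score means lost luminescence so less FERM oligomerization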
Mac1 fbg inh: blocks human CD11b/CD18 adhesion to fibrinogen | P05107+P11215 | K562 CD11b/CD18 adhesion to fibrinogen, ATPlite luminescence; Mn2+ added to activate the integrin | inhibition, % at 10 µM | hit rate 0.54% among 93,000 | AID 1497;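 active = primary inhibition of 50% or more at 10 µM, then 40% or more on retest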
Target sequence (P05107 whole entry, looked up, other chains not shown): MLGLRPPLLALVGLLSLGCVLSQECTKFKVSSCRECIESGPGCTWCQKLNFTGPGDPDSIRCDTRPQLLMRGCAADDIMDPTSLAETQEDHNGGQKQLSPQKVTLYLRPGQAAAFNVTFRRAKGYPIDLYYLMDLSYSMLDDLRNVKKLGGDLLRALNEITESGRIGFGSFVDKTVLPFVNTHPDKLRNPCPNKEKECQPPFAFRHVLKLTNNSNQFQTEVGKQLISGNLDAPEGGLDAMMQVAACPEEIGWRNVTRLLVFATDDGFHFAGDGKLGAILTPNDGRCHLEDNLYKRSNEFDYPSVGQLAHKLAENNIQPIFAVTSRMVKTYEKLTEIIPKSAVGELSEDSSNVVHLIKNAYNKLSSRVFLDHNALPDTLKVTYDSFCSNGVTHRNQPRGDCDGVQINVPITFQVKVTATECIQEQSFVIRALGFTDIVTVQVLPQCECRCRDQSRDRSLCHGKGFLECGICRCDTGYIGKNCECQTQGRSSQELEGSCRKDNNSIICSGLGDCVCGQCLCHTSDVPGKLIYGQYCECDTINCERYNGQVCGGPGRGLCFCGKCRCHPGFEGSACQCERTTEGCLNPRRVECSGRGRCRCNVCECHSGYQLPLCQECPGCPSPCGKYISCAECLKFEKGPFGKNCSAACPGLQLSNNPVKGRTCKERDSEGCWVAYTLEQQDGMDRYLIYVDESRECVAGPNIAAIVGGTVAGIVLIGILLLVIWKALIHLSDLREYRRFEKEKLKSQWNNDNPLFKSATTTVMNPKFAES
Ecoli WT expand: blocks growth of wild type E. coli BW25113; hit rate 0.15% among 98,000; OD600 absorbance; AID 710; growth inhibition, % at 100 µM;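 active = growth inhibition above about 50% at one test dose, limit read from the data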;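 also: growth measured after 20 h incubation at 37 °C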
tolC growth inh: blocks growth of E. coli BW25113 tolC mutant. OD615. growth inhibition, % at 10 µM (by protocol). hit rate 2.2% among 65,000. AID 573;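 active = growth inhibition at or above a cutoff equal to the mean over every tested compound plus 3 SD, cut at about 60% in these data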;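 also: growth measured after 20 h incubation at 37 °C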
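Test system: E. coli BW25113 ΔtolC::kan bacteria | Medium: Kanamycin-containing LB broth (50 µg/mL) | Dosing: One dose of 10 µM final | Times: 20 h incubation with compound, 37 °C | Detection: Optical density read at 615 nm | Read-out basis: Percent growth inhibition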
Mac1 fbg enh: increases human CD11b/CD18 adhesion to fibrinogen. AID 1499. K562 CD11b/CD18 adhesion to fibrinogen, ATPlite luminescence. P05107+P11215. hit rate 0.07% among 93,000. activation, % at 10 µM;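 active = 10 µM primary screen giving 50% or more activity, confirmed by 40% or more on retest at that dose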
* marks the source's active call; other numbers are inactive results; . = no result shown.

SMILES | Pyk2 oligo antag | Mac1 fbg inh | Ecoli WT expand | tolC growth inh | Mac1 fbg enh
COc1ccc(/C=C2\SC(=S)N(Cc3cccnc3)C2=O)cc1C | . | 10 | . | . | 10
CCOC(=O)c1c(C)n(CCNC(C)=O)c2ccc(O)cc12 | 0.2 | 5 | 0 | . | 0
CC(C)CC(=O)n1sc(NC(=O)c2ccccc2)nc1=O | -0.16 | 55* | -5 | . | -7
Cc1ccc(C)c2[nH]c(=O)c(CN(CCN3CCCC3)C(=O)Nc3cccc(Cl)c3)cc12 | 2.3 | 0 | 4 | 18 | -1
COc1ccc(-n2cnc3cc(NCc4cccs4)ccc32)cc1 | -1.7 | 8 | -12 | 98* | -1
Cc1cc(OCCCC(=O)N2CCCCC2)cc(C)c1Cl | 0.41 | -6 | 0 | 63* | 6
Cc1ccc(-c2noc(CCC(=O)N3CCN(c4cccc(C(F)(F)F)c4)CC3)n2)cc1 | -0.09 | 34 | -1 | 64* | 8
O=C1CC(N2CCC(O)(c3ccc(Cl)cc3)CC2)C(=O)N1Cc1ccc(N2CCCC2=O)cc1 (stereo unspecified) | 1.5 | -8 | 7 | 15 | -3
Cc1ccc(CC(=O)N2CCN(c3ccccn3)CC2)cc1 | 0.05 | -10 | -13 | . | -2
CCCN(CCC)S(=O)(=O)c1ccc(NC(=O)Cc2cccs2)cc1 | -0.35 | 7 | -5 | . | -3
COc1ccc2nc3c(cc2c1)c(NC(=O)c1cccs1)nn3CC(C)C | -3.4* | 12 | -15 | 78* | 14
Cc1cccc(/C=C/C(=O)c2cc(Br)ccc(=O)c2O)c1 | 0.54 | 85* | 27 | . | -7
O=C(c1ccc(C(=O)N2CCCc3ccccc32)s1)N1CCCc2ccccc21 | -3.3* | . | -14 | . | .
C=CCNc1ncnc2c1[nH]c1ccc(C)cc12 | -0.95 | 33 | 82* | 90* | -4
O=C(NNc1cc(N2CCOCC2)nc(N2CCOCC2)n1)c1ccc(Cl)cc1Cl | . | 18 | . | . | 1
Cc1ccc(C(=O)NNC(=S)NC(=O)c2ccc(Cl)cc2)cc1 | 0.81 | . | -6 | . | .
COc1ccc(C(c2nnnn2Cc2cccs2)N2CCN(c3ccccc3F)CC2)cc1OC (stereo unspecified) | -3.6* | 14 | -6 | 27 | 4
CC1Cc2ccccc2N1C(=O)CSc1nnc(CNc2ccccc2)o1 (stereo unspecified) | 0.05 | -2 | 0 | -15 | 0
CCOC(=O)C(C)Oc1ccsc1C(=O)OC (stereo unspecified) | . | . | -3 | . | .
COc1ccccc1N1CCN(C(c2cccs2)c2nnnn2C2CCCC2)CC1 (stereo unspecified) | -1.5 | -6 | -4 | 26 | 1
Cn1c(=O)n(CCc2ccccc2)c(=O)c2c1nc1n2CCCN1c1ccc(F)cc1 | . | . | . | -6 | .
Cc1c(NC(=O)Nc2ccc(Cl)c(Cl)c2)c(=O)n(-c2ccccc2)n1C | -0.6 | -7 | 13 | 100* | 2
CC1(C)Cc2c(c(N3CCCC3)nc3sc4c(N5CCN(CCO)CC5)ncnc4c23)CO1 | -1.3 | . | 12 | 65* | .
CCOC(=O)C1CCN(Cc2cn[nH]c2-c2ccccc2)CC1 | 0.96 | -5 | 0 | 4 | 0
Cc1nc(Nc2ccc3c(c2)OCO3)c2oc3ccccc3c2n1 | -1.1 | 3 | 6 | . | -4
SMILES | Pyk2 oligo antag | Mac1 fbg inh | Ecoli WT expand | tolC growth inh | Mac1 fbg enh
CCC(Sc1nnnn1-c1ccccc1)C(=O)NC(C)c1ccccc1 (stereo unspecified) | -1.8 | -4 | -5 | 34 | 3
O=C(Nc1ccc2c(c1)OCCO2)C1c2ccccc2C(=O)N2CCc3ccccc3C12 (stereo unspecified) | . | 7 | -8 | . | 8
O=c1cc(-c2ccc(F)cc2)oc2ccccc12 | -0.93 | . | . | . | .
CCOC(=O)C1=C(N)Oc2cc(C)oc(=O)c2C1c1cccnc1 (stereo unspecified) | 0.93 | -2 | -4 | -2 | -1
O=C(CSc1nnnn1C1CCCCC1)Nc1nc2c(s1)CCCC2 | -1.4 | 30 | 3 | 98* | -4
COc1ccc(OC)c(NC(=O)Cc2coc3ccc4ccccc4c23)c1 | 0.08 | 4 | -6 | . | -4
CC(C)n1c(SCC(=O)Nc2nc3ccccc3s2)nc2c1c(=O)n(C)c(=O)n2C | -3.7* | . | . | . | .
COC(=O)c1c(NC(=O)C2CC(=O)NN2Cc2ccccc2)sc(C)c1C (stereo unspecified) | -1.3 | . | 2 | . | .
CCOC(=O)c1sc(NC(=O)c2cccnc2)c(C#N)c1C | 0.57 | 63* | -20 | . | -9
COc1cccc(C2=NOC(C(=O)NCCN3CCOCC3)C2)c1 (stereo unspecified) | 0.44 | -8 | -1 | -19 | -4
COc1ccc(CCNC(=O)CCSc2nc(-c3ccco3)cc(C(F)(F)F)n2)cc1 | 0.3 | 12 | -12 | 8 | -2
COC(=O)C1=C(C)NC2=C(C(=O)CC(C)(C)C2)C1c1cn(Cc2ccc(Br)cc2)nc1-c1ccccc1 (stereo unspecified) | -3.3* | 15 | -13 | . | 0
CC1=C(C(=O)OCc2ccc3c(c2)OCO3)C(c2ccc(Cl)cc2)NC(=O)N1 (stereo unspecified) | -3.2* | -9 | . | 32 | -6
CCc1nc2sc3ccccc3c(=O)c2c(=O)n1Cc1ccco1 | -0.33 | . | 3 | 91* | .
Clc1cccc(NCc2nnc(SCc3ccccc3)o2)c1 | 0.26 | -8 | 7 | 99* | 8
CCc1nnc(NC(=O)c2ccc(S(=O)(=O)N(CC)Cc3ccccc3)cc2)o1 | -1.4 | -11 | 2 | 100* | 1
CCCCN(CC)S(=O)(=O)c1ccc(C(=O)Nc2nnc(-c3cccs3)o2)cc1 | . | 16 | -1 | 99* | -2
COc1ccc2[nH]c(=O)c(CN(C(=O)NC3CCCCC3)C3CCCCC3)cc2c1 | -0.37 | -8 | -10 | 72* | 5
CC(=O)Nc1cc2nn(-c3ccccc3)nc2cc1Cl | -0.63 | -12 | -3 | 3 | -1
COC(=O)/C(=C\Nc1ccc(Cl)c2ccccc12)c1ncc(C(F)(F)F)cc1Cl | -3.4* | 2 | 5 | . | 1
CN1C(=O)c2oc3ccc(Br)cc3c(=O)c2C1c1ccncc1 (stereo unspecified) | . | -4 | . | -20 | 2
CN(C)c1ccc(/C=C/c2ccc3ccccc3[n+]2C)cc1 | . | 79* | . | . | -7
CCOC(=O)c1cccc(NC(=O)Nc2cc(OC)ccc2OC)c1 | -3.4* | 8 | 4 | 83* | -1
Cc1ccc(O)c(-c2cc(-c3ccccc3C)[nH]n2)c1 | -0.15 | -2 | 14 | 100* | 8
O=C(CCc1ccc(S(=O)(=O)N2CCOCC2)cc1)N1CCN(Cc2ccc3c(c2)OCO3)CC1 | 1.3 | -19 | 3 | . | 0
O=C(c1cc2sccc2n1Cc1ccccc1)N1CCN(c2nc3ccccc3s2)CC1 | -1.1 | . | -19 | . | .
O=C(NCc1ccccc1)C(c1ccccc1)N(Cc1ccc2c(c1)OCO2)C(=O)Cc1cccs1 (stereo unspecified) | -1.7 | . | . | . | .
O=C1C(Cl)=C(N2CCN(c3ccccc3[N+](=O)[O-])CC2)C(=O)c2ccccc21 | -0.29 | . | . | . | .
CC1=C(C(=O)OCc2ccc3c(c2)OCO3)C(c2ccc(F)cc2)NC(=O)N1 (stereo unspecified) | -2.1 | 15 | 1 | . | 0
